Measured values from ChEMBL document CHEMBL3112476, “Inhibition of IκB kinase-β and IκB kinase-α by heterocyclic adamantyl arotinoids” (Bioorg Med Chem, 2014).

Legend:
[1] = target: T1, Inhibitor of nuclear factor kappa-B kinase subunit beta (Homo sapiens) (UniProt O14920); assay: Inhibition of recombinant IKKbeta (unknown origin) using ulight-IkappaomegaBalpha as substrate at 20 uM after 1 hr by LANCE ultra TR-FRET assay relative to control
T1 sequence (whole entry): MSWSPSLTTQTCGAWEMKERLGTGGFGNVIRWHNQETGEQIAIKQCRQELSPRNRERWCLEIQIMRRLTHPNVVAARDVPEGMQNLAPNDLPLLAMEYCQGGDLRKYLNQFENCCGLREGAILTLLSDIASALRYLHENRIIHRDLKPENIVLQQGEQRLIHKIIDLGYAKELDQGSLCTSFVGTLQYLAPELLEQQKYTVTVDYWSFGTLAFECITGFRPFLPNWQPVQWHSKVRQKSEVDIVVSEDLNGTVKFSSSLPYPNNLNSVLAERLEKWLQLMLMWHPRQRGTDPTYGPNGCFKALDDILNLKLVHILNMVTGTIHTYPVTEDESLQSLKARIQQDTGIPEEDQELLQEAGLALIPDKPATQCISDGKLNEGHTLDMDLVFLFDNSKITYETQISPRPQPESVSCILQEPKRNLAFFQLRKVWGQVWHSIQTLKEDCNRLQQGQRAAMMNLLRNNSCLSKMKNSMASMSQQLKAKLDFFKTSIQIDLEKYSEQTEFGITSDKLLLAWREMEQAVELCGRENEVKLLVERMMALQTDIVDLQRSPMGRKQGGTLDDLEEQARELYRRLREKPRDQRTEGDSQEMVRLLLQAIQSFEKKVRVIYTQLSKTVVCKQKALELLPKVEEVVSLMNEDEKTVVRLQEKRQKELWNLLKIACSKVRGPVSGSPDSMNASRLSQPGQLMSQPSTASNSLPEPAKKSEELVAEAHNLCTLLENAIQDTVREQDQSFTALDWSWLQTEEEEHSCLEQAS

[2] = Cytotoxicity against human Jurkat T cells assessed as cell viability at 4 uM after 24 hrs by CellTiter-Glo assay relative to control; assay type: functional; conditions: read-out: Activity
Method in brief: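 Jurkat cells in 0.5% FBS RPMI were exposed to 4 µM compound or 0.1% DMSO for 24 h. Viability was read as ATP by CellTiter-Glo luminescence and expressed as percent of solvent control; below 60% counted as cell killing. Data: three experiments, triplicate.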

[3] = target: T2, Inhibitor of nuclear factor kappa-B kinase subunit epsilon (Homo sapiens) (UniProt Q14164); assay: Inhibition of recombinant IKKepsilon (unknown origin) using ulight-rpS6 as substrate at 20 uM after 2 hrs by LANCE ultra TR-FRET assay relative to control
T2 sequence (whole entry): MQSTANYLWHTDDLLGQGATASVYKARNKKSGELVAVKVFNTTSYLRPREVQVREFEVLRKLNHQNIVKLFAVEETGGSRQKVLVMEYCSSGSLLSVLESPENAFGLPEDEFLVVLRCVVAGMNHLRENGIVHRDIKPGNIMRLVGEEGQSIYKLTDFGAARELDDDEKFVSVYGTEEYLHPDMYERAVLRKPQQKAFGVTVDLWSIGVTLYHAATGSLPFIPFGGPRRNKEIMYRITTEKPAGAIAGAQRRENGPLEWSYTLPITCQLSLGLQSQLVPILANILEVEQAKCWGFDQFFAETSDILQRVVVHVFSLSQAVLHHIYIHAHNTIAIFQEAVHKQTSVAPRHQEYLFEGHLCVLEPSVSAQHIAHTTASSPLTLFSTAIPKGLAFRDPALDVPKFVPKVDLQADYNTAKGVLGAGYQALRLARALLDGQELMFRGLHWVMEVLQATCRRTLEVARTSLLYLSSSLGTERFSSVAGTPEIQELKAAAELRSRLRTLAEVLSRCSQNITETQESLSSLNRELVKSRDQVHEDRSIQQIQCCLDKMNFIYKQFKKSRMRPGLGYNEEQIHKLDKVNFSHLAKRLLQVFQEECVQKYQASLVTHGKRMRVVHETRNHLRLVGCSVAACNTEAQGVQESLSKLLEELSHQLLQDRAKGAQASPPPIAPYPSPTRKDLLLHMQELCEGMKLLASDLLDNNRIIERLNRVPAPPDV

[4] = target: T3, Inhibitor of nuclear factor kappa-B kinase subunit alpha (Homo sapiens) (UniProt O15111); assay: Inhibition of recombinant IKKalpha (unknown origin) using ulight-IkappaomegaBalpha as substrate at 20 uM after 2 hrs by LANCE ultra TR-FRET assay relative to control
T3 sequence (whole entry): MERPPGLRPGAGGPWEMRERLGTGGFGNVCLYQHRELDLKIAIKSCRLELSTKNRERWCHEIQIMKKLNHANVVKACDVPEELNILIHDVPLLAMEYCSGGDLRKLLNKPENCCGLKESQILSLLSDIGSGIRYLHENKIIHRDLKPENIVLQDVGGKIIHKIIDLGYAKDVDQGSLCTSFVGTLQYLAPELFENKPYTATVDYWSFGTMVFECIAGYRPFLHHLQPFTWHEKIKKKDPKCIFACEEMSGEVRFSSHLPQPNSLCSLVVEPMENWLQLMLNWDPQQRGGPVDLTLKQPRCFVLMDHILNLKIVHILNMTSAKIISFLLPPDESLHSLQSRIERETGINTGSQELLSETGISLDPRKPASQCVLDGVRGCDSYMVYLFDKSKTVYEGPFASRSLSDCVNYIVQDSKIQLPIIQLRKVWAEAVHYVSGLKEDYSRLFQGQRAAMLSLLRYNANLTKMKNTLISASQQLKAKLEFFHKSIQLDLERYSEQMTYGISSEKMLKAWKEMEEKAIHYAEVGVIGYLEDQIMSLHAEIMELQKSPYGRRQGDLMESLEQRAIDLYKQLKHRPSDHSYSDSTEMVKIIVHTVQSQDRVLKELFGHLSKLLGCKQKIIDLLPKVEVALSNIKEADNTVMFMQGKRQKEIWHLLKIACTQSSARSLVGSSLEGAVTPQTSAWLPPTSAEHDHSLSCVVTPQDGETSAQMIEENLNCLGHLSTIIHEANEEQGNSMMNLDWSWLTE
Method in brief: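 Recombinant IKKα (4 nM), IKKβ (1 nM) or IKKε (2 nM) in 50 mM Hepes pH 7.4, 10 mM MgCl2, 1 mM EGTA, 2 mM DTT, 0.01% Tween-20. Substrate was 50 nM ULight-IκBα (IKKα/β) or ULight-rpS6 (IKKε); ATP was 1.25 µM (α/β) or 5 µM (ε). Compound was tested at 20 µM. Incubation was 1 h (IKKβ) or 2 h (IKKα/ε) at room temperature, stopped with 20 mM EDTA plus 2 nM Eu-anti-phospho antibody, then TR-FRET 665/615 nm. Results are percent inhibition versus solvent; 3–4 experiments, triplicate.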

[5] = system: Jurkat; assay: Induction of apoptosis in human Jurkat cells assessed as activation of DEVDase at 5 uM after 4 hrs by fluorometric assay relative to control; assay type: functional
Method in brief: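 Jurkat cells (20,000/well, 0.5% FBS RPMI) were treated 4 h with 5 µM compound and lysed 15 min in PIPES pH 7 buffer with NP-40, cytochalasin B and protease inhibitors. An equal volume of 2× caspase buffer containing 100 µM Ac-DEVD-AFC was added. AFC fluorescence (ex 390/em 510 nm) was read every 2 min for 1 h at 37 °C; the linear slope was taken as activity, expressed as fold over DMSO control. Data: 2 experiments, triplicate.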

[6] = Cytotoxicity against human Jurkat T cells assessed as cell viability after 24 hrs by CellTiter-Glo assay; assay type: functional, cell-based
Method in brief: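 Jurkat cells were seeded the day before treatment in RPMI with 0.5% FBS (10,000 cells/well). They were treated in triplicate across an 8-point dose series starting at 10 µM, with DMSO ≤0.1% as solvent control. ATP was measured by CellTiter-Glo luminescence after 24 h; a time-0 reading separated cytostatic from cytotoxic effects. IC50 was fitted from the curve.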

[7] = target: T4, Inhibitor of nuclear factor kappa-B kinase subunit beta (Homo sapiens, UniProt O14920); assay: Inhibition of recombinant IKKbeta (unknown origin) using ulight-IkappaomegaBalpha as substrate after 1 hr by LANCE ultra TR-FRET assay
T4 sequence (O14920 whole entry): T1 sequence (whole entry)

[8] = target: T5, Retinoic acid receptor alpha (Homo sapiens) (UniProt P10276); assay: Agonist activity at Gal4-fused RARalpha (unknown origin) transfected in HEK293 cells assessed as induction of transcriptional activity at 4 uM after 6 hrs by luciferase/beta-galactosidase reporter gene assay relative to control; assay type: cell-based
T5 sequence (whole entry): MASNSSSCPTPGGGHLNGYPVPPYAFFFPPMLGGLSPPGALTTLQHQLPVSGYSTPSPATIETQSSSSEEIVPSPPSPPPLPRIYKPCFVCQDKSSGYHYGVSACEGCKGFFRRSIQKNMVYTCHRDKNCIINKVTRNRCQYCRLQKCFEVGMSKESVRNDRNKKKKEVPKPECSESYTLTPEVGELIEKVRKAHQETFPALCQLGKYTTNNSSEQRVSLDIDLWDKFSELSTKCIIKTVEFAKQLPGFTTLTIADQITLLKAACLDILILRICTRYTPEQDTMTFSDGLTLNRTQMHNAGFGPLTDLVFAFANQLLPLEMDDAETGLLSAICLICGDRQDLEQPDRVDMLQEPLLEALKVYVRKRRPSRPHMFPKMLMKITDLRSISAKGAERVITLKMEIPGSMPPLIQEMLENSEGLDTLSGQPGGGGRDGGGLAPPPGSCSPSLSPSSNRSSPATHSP
Method in brief: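 Gal4-RARα or Gal4-RXRα (10 ng) plus 2 ng β-galactosidase vector, calcium phosphate transfection into HEK-293 cells carrying a 5×UAS luciferase reporter. After 16 h, cells were washed and given 5% charcoal-treated FBS medium, then rested 2 h. Stimulation was with 4 µM compound or 0.1% DMSO; controls were 1 µM atRA (RARα) or 1 µM CD3254 (RXRα). Harvest was at 6 h (RARα) or 24 h (RXRα). Luciferase/β-gal ratio was expressed as fold over unstimulated cells. Data: 2 experiments, triplicate.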

[9] = target: T5, Retinoic acid receptor alpha (Homo sapiens); assay: Antagonist activity at Gal4-fused RARalpha (unknown origin) transfected in HEK293 cells assessed as ATRA-induced transcriptional activity at 4 uM by luciferase/beta-galactosidase reporter gene assay relative to ATRA-treated control; assay type: cell-based; set-up: scale not given: the % may be the effect or the level left
Method in brief: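 Same Gal4-RARα HEK-293 UAS-luciferase system, stimulated with 0.1 µM atRA alone or with 4 µM compound (40-fold molar excess); 1 µM UVI2024 served as control antagonist. Background-subtracted luciferase was normalized to β-galactosidase and given as percent of atRA-stimulated cells. Data: 2–3 experiments, triplicate.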

[10] = target: T6, Retinoic acid receptor alpha (Homo sapiens, UniProt P10276); assay: Inverse agonist activity at RARalpha (unknown origin)
T6 sequence (P10276 whole entry): T5 sequence (whole entry)

[11] = target: T7, Retinoic acid receptor RXR-alpha (Homo sapiens) (UniProt P19793); assay: Antagonist activity at recombinant GST-tagged RXRalpha LBD (unknown origin) assessed as inhibition of CD3254-induced fluorescein labeled D22 coactivator recruitment at 8 uM after 4 hrs by TR-FRET assay
T7 sequence (whole entry): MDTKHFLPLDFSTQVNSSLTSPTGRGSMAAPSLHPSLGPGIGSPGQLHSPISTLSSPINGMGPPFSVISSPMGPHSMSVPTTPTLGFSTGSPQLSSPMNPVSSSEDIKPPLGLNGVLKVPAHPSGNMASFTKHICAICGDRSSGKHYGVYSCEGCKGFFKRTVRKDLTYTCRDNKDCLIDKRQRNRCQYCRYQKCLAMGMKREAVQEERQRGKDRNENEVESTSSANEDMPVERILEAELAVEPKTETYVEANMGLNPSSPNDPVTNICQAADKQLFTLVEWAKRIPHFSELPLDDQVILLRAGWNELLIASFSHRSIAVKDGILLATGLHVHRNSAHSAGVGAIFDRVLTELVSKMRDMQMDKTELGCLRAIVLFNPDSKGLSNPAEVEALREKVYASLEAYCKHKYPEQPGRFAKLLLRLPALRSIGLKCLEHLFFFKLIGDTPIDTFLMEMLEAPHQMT
Method in brief: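 GST-RXRα LBD (5 nM) was incubated at room temperature with 150 nM fluorescein-D22 peptide in pH 7.4 Hepes binding buffer containing DTT, with a suboptimal concentration of CD3254 plus test ligand (≤1% DMSO). Terbium anti-GST antibody (2 nM) was the donor. The 520/495 nm TR-FRET ratio was read after 4 h and expressed as Delta F% versus controls lacking GST-RXRα.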

Structure (SMILES) | inhibition [1] | inhibition [3] | inhibition [4] | IC50 [7] | fold change (FC) [8] | Activity [9] | IC50 [10] | viability at 4 µM [2] | fold change (FC) [5] | IC50 [6] | inhibition [11]
COCCOCOc1ccc(C(=O)/C=C/c2ccc(C(=O)O)cc2)cc1C12CC3CC(CC(C3)C1)C2 | 43.9% | 15.8% | 56.3% | 11.8 µM | – | – | – | 28.5% | 20.7 | 3.33 µM | –
CC1(C)CC=C(C#Cc2ccccc2)c2cc(/C=C/c3ccc(C(=O)O)cc3)ccc21 | – | – | – | – | 1.3 | 7.1% | 0.114 µM | – | – | – | –
CCCCCOc1cc2c(cc1-c1cc(/C=C/C(=O)O)ccc1O)C(C)(C)CCC2(C)C | – | – | – | – | – | – | – | – | – | – | 25%

Further lines, with some results ahead:

inhibition [1] | inhibition [3] | inhibition [4] | IC50 [7] | fold change (FC) [8] | Activity [9] | IC50 [10] | Structure (SMILES) | viability at 4 µM [2] | fold change (FC) [5] | IC50 [6] | inhibition [11]
40.6% | 24.1% | 41.3% | – | – | – | – | O=C(O)/C=C/c1ccc(-c2ccc(O)c(C34CC5CC(CC(C5)C3)C4)c2)c(Cl)c1 | 6.6% | 74.3 | – | –
0% | 14.4% | 5% | – | – | – | – | CC(=O)NCCCOc1cc(/C=C/C(=O)O)ccc1-c1ccc(O)c(C23CC4CC(CC(C4)C2)C3)c1 | 42.7% | 6.1 | – | –
